Test results as given in the EternaBench riboswitch data.

Tested on: MS2 coat protein
Test: apparent Kd, MS2 coat protein; higher = weaker binding; RNA-MaP array; FMN 200 µM where present
Outline: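 Stalled E. coli RNA polymerase produced the designs on Illumina sequencing-chip clusters. SNAP-549-labelled MS2 coat protein was added from 0.7 or 1.5 nM, doubling to 3 µM, without and then with constant ligand, in 100 mM Tris-HCl pH 7.5, 80 mM KCl, 4 mM MgCl2, BSA, DTT, yeast tRNA and Tween-20. The apparent Kd is the median of filtered per-cluster fits of green signal normalised to red-channel RNA signal and control-cluster median Fmax.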

[1] = designed as: OFF switch for flavin mononucleotide, no ligand
[2] = ligand present: flavin mononucleotide, designed as: OFF switch for flavin mononucleotide
[3] = designed as: ON switch for flavin mononucleotide, no ligand
[4] = ligand present: flavin mononucleotide, designed as: ON switch for flavin mononucleotide

Row | Sequence | apparent Kd [1] | apparent Kd [2] | apparent Kd [3] | apparent Kd [4]
1 | UCUUACUGAGGAUAUACUUAGAUUUACAUGAGGAUCACCCAUGUUCCUCUAUGUAUAUAUGUAGAAGGCAGAAGUU | 25.4 nM | 158 nM |  | 
2 | AAGCGAAAGCUAAAAUAUCUAUCAGAGGAUAUUUAUGAUACAUGAGGAUCACCCAUGUGACACUGGGAGAAGGCUGAUAGAUAA |  |  | 19.2 nM | 7.5 nM
3 | GGUACUCAAAGAGUACCAAUACGAACAUGAGGAUCACCCAUGUAGGAUAUGCUACUCAAAGAGUAGCAGAAGGACAUGUCCCUA | 13.1 nM | 35.2 nM |  | 
4 | GCGUUUGUAUCACAUGUAUUACAUGAGGAUCACCCAUGUUACUAGGAUAUGUAUUAGUAUUUUCAACAGAAGGAGUAAGAACGC | 18.8 nM | 23.5 nM |  | 
5 | GGCCCGGGAGGAUAUACAUGAGGAUCACCCAUGUGCUUCGGCUUGAUCAAGUUGAAGUGUAGAAGGCCCGGGCC | 14.2 nM | 21 nM |  | 
6 | AUACGGGCUAACAUGAGGAUCACCCAUGUGUUAUACUUAAUAUAGGAUAUGUUUAUACUUUUUGGGCAGAAGGAUGGCCCGUAU |  |  | 53.5 nM | 44.9 nM
7 | UGAAAUCAUGUAGGAUAUGCAUGGCGAAGCUACGCAGAAGGACAUGAGGAUCACCCAUGUUCUAGCUACCGGAUACGGUGGCAA | 23.1 nM | 116 nM |  | 
8 | GUGCGUGGCUAGGAUAUUGUGGAGUUUAGUCAGCGAGAAGGAGCCACAUGAGGAUCACCCAUGUGGUGUUGCUC | 40.5 nM | 101 nM |  | 
9 | CGCAUCUCUACAAUUCCUUCACAUGAGGAUCACCCAUGUAGGGAGGAUAUGCAAGCUUAUUGGCGGCAGAAGGCCCUGCAAUGG | 142 nM | 127 nM |  | 
10 | UAUAUAUAGUAAGGAUAUGUAUUAAUUUUAGAAACAGAAGGUACUGACAUGAGGAUCACCCAUGUUUUAGUGUGGGCAUGUAGA | 98.3 nM | 147 nM |  | 
11 | ACAUGAGGAUCACCCAUGUUUUUUGGGUACUCUUGAUACAGCAAGGAUAUGCAUUAUUUAUGUACGCAGAAGGUGCAUUACGUC | 920 nM | 853 nM |  | 
12 | UGAACUAUGUAGAAGGCCCAUAUUUAUAUAUAGGGAGGAUAUACAUGAGGAUCACCCAUGUAUAGAGCAAGAGGACUUGUCAGU | 6.34 nM | 7.07 nM |  | 
13 | UACAUCAAUGAAGGAUAUCUAUAUCCAACAUGAGGAUCACCCAUGUUGAGGAUCACCCAUGUAAAGGAGAAGGUUAACAUAACU |  |  | 39.4 nM | 34 nM
14 | UAUAUGUCAGGAUAUCGAUUGGAAUGGAAUUCGGUUCUGGUUGAGAAGGGACAUGAGGAUCACCCAUGUUUUUC | 27.6 nM | 84.4 nM |  | 
15 | AUAGUUUUUGAGAAGGCAUUUCUUAAGUGAUCUUACUAGUACAUGAGGAUCACCCAUGUUUUGUAUGAGGAUAUCAGUAGGUUG | 33.9 nM | 31.7 nM |  | 
16 | UGGGUUGUUGUGAGGAUAUACUGUUUGUUUUGUUUGUAGAAGGUACAUGAGGAUCACCCAUGUUGGUUGUGGUU | 262 nM | 228 nM |  | 
17 | CCUUUAUUUUCAGGAUAUCCGUUUAGGUAGAUAACAUGAGGAUCACCCAUGUCCAUGUUGUAAGUGGAGAAGGGAAAGAGUGGG |  |  | 182 nM | 120 nM
18 | GAAUAGGCAGGAUAUACAUGAGGAUCACCCAUGUGCUUGCGAUCGGCAAGCGAACAACGUAGAAGGGCCUUAAC | 16.2 nM | 37.3 nM |  | 
19 | UCGCGGGUGCAGAAGGGAUAGGCCUAUUUUCGUGGUGUCCAAACUUAACAUGAGGAUCACCCAUGUCAGGAUAUGCCCACGCGA | 29.5 nM | 52.7 nM |  | 
20 | AAUAUGAGCUGGUUUAAAUCCGAAACAUGAGGAUCACCCAUGUAGGAUAUCAGCACGAUAAGUGCUGAGAAGGACAUCCAGCUC | 15.6 nM | 15 nM |  | 
